Compound activity from PubChem BioAssay.
MC4R antag cAMP – human MC4R antagonism in cAMP assay; MC4R-expressing cells, MTII-stimulated cAMP, LANCE TR-FRET; inhibition, % at 6.5 µM; 0.48% of 360,000 active;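 active = inhibition above its plate's cutoff, the mean of tested wells on that plate plus 3 SD, cut at about 29% in these data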;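 also: 0% = Melanotan II alone and 100% = Melanotan II plus saturating MCL0020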
Target sequence (P32245 whole entry, looked up): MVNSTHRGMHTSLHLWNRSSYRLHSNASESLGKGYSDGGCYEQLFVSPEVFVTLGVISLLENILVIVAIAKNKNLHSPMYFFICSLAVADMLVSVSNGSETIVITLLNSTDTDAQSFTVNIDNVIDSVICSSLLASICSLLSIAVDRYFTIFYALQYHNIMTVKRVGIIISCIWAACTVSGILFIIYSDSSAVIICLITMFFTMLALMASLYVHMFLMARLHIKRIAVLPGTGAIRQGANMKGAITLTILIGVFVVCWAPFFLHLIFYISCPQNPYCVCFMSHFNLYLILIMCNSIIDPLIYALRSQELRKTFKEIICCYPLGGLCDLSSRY
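Material: U2OS-MC4R stable cell line | Reagent: Melanotan II challenge after compound preincubation | Doses: One concentration, 6.5 µM nominal | Incubation: 30-min compound preincubation, 1-h Melanotan II challenge, 1-h detection, room temperature | Signal: TR-FRET cAMP assay | Replicates: One well per compound, no replicates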
EBI2 block – blocks human EBI2 receptor beta-arrestin signaling | AID 651636 | EBI2 beta-arrestin recruitment, luminescence, 7a,25-OHC stimulated | 0.81% of 360,000 active | inhibition, % at 5 µM; in the data active = inhibition above about 38%;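 also: enzyme fragment complementation signal reports receptor beta-arrestin coupling in cells; 0% = agonist plus DMSO wells and 100% = wells without agonist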
Target sequence (P32249 whole entry, looked up, the tested form may be a part): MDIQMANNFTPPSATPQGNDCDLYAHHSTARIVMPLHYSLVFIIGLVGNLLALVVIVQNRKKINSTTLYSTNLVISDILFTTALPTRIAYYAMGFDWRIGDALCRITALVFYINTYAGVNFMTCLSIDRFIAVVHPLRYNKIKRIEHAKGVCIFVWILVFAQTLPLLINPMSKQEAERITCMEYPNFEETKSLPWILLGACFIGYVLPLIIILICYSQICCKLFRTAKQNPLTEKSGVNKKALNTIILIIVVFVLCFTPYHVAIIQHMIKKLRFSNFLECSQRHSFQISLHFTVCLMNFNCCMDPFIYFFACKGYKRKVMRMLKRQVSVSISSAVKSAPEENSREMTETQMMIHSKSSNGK
Granule exo inh – blocks lytic granule exocytosis; TALL-104 LAMP-1 surface exposure, flow cytometry; cells stimulated with thapsigargin and PMA; inhibition, % at 10 µM; 0.66% of 360,000 active;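 active = inhibition above about 55%, limit read from the data; inconclusive = no clear call, values can overlap the other calls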
Myeloid diff 2 – myeloid differentiation induction; ER-HoxA9 myeloid progenitors, lysozyme-GFP differentiation, flow cytometry; calls only at 10 µM; AID 624256; 1% of 360,000 active;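 active = normalized GFP-positive differentiation at or above the plate's own cutoff, the solvent-only control mean plus 3 SD; inconclusive = no clear call, values can overlap the other calls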;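 also: cells exposed to compound for four days before flow analysis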
MC4R ag barr – human MC4R agonism via beta-arrestin | P32245 | U2OS MC4R beta-arrestin complementation, luminescence; percent of melanotan II response, DMSO zero | activation, % at 8.9 µM | 0.98% of 360,000 active;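 active = activation above a per-plate cutoff, the mean activation of sample wells on that plate plus 3 SD, cut at about 8% in these data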
Myeloid diff – promotes myeloid progenitor differentiation | AID 651706 | ER-HoxA9 myeloid progenitors, GFP/Mac1 double-positive flow | calls only | shares compounds with Myeloid diff 2 | 2% of 2,300 active;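 active = share of green or green-and-red cells above 9 and 9% in run 1 or 4 and 3% in run 2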
GFP autofluor – flagged as fluorescent in myeloid differentiation counter-screen. shares compounds with Myeloid diff 2. ER-HoxA9 myeloid progenitors, no estrogen, GFP autofluorescence flow cytometry; vehicle wells 0%, positive control 100%. fluorescence response, % (no concentration beside the values). 7.4% of 2,300 active;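 active = over 5% cells positive for green fluorescent reporter, or over 2% positive for both it and APC stain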;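 also: range taken on the double positive population between DMSO and positive control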
The depositor's hits bear a star; i = inactive; ? = inconclusive; . = not tested or not shown; + = active, no number. Sampled rows, rich in hits. Any-hit rate of the full collection: about 3.7%.

SMILES | MC4R antag cAMP | EBI2 block | Granule exo inh | Myeloid diff 2 | MC4R ag barr | Myeloid diff | GFP autofluor
CCOC(=O)c1c(C)[nH]c(C)c1C(=O)COC(=O)/C=C/c1ccc(Cl)cc1 | -7.2 | 13.9 | 25.1 | i | 2.4 | . | .
O=C(NCCO)/C(=C\c1ccc([N+](=O)[O-])o1)NC(=O)c1ccccc1 | 1.9 | -2.5 | 1.9 | i | 1.9 | i | 0.0
Cc1oc(-c2ccccc2F)nc1CS(=O)(=O)CC(=O)NCc1ccccc1Cl | 3.4 | -3.4 | -0.3 | i | 0.8 | . | .
CCCCN1C[C@H](Cc2ccccc2)[C@@H](CC(=O)Nc2ccccc2)C1=O | 8.1 | -0.6 | 9.9 | i | -0.4 | i | 0.0
O=C(Nc1ccccc1C(F)(F)F)c1ccc(CN2CCC(Cc3ccccc3)CC2)cc1 | 3.1 | 0.2 | 5.3 | i | 0.0 | . | .
Cc1ccc([N+](=O)[O-])cc1NC(=O)c1c(-c2ccccc2)noc1C | 3.1 | 5.8 | -4.5 | i | -2.5 | . | .
N/C(Cc1cccc2ccccc12)=N\OC(=O)COc1ccccc1 | -2.6 | 7.2 | -5.3 | i | -0.9 | i | 0.4
CCc1ccc(/C=C/c2c([N+](=O)[O-])c(=O)n(C)c(=O)n2C)cc1 | -2.8 | -2.8 | -3.8 | i | -1.0 | i | 1.4
COCC(=O)N(C)C[C@H]1Oc2ncc(C#C[C@H](C)O)cc2C(=O)N([C@@H](C)CO)C[C@H]1C | 16.8 | -5.5 | 1.9 | + | -0.3 | i | 0.0
CCn1c(C)cc(C=C2C(=O)c3ccccc3C2=O)c1C | 12.3 | 0.2 | -3.8 | i | -0.1 | . | .
Cc1onc(-c2ccccc2Cl)c1C(=O)N1C=CC(C(F)(F)Cl)=NCC1 | -2.9 | -6.5 | -0.2 | + | -2.8 | i | 0.0
c1csc(-c2noc(COc3ccc4c(c3)CCCC4)n2)c1 | 14.7 | 5.8 | 3.1 | i | 3.9 | i | 0.2
CC(C)(C)c1ccc(-c2noc(CCC(=O)NCC3CCCO3)n2)cc1 (stereo not given) | -0.4 | -1.1 | -1.9 | i | -0.7 | i | 0.4
CC1(C(=O)NCc2ccco2)CCN1C(=O)C1(c2ccccc2)CC1 (stereo not given) | 4.2 | -1.1 | -11.9 | i | -0.6 | . | .
O=C(NCCN1CCCCC1)c1cc(COc2c(F)cccc2F)on1 | 2.5 | 2.3 | -0.7 | i | 0.7 | . | .
CCOC(=O)CCC(NC(=O)c1ccc(NCN2C(=O)c3ccccc3C2=O)cc1)C(=O)OCC (stereo not given) | -19.6 | -4.9 | -0.6 | i | -0.2 | . | .
Cc1ccc(-c2noc(CCC(=O)NCC3CCCO3)n2)cc1 (stereo not given) | 12.2 | 2.9 | 2.0 | i | -0.3 | . | .
Cc1c(Br)c(O)c(Br)c2sc(=O)oc12 | 2.5 | -9.7 | 43.3 | i | -2.2 | i | 0.0
COc1cc2c(cc1OC)-c1cc3ccc4c(c3c[n+]1CC2)OCO4 | -26.0 | -12.9 | -6.8 | + | 0.8 | + | 0.7
CC(C)(C)c1ccc(C(=O)NNC(=O)CCC(=O)Nc2ccccc2)cc1 | 11.3 | 2.1 | -3.5 | + | -2.0 | i | 0.0
O=C(COC(=O)c1ccc([N+](=O)[O-])o1)NC1CCCC1 | 7.2 | -21.9 | -6.5 | i | 0.3 | . | .
CC12C(=O)N(CCC(=O)O)C(=O)C1C1C=CC2C1 (stereo not given) | 2.1 | -25.3 | -1.0 | + | -1.1 | i | 0.0
CC(C)CN(C(=O)COC(=O)C12CC3CC(CC(O)(C3)C1)C2)c1c(N)n(Cc2ccccc2)c(=O)[nH]c1=O | 12.6 | -0.2 | -0.5 | i | 0.6 | . | .
O=C(CCS(=O)(=O)c1ccccc1)N(CCCN1CCOCC1)c1nc2c(F)cccc2s1 | 21.6 | 24.7 | 29.4 | . | -5.5 | . | .
CCC(C)Nc1nc(OC(C(F)(F)F)C(F)(F)F)nc(OC(C(F)(F)F)C(F)(F)F)n1 (stereo not given) | 5.1 | -12.2 | 4.3 | + | 3.3 | i | 0.4
SMILES | MC4R antag cAMP | EBI2 block | Granule exo inh | Myeloid diff 2 | MC4R ag barr | Myeloid diff | GFP autofluor
C#CC[N+]1(CC#Cc2ccccc2)CCOCC1 | 1.9 | -11.3 | -4.4 | i | 1.8 | i | 0.3
CCCCN(C(=O)c1ccc([N+](=O)[O-])o1)c1c(N)n(CCCC)c(=O)[nH]c1=O | 8.5 | 6.9 | -4.5 | + | -2.0 | i | 1.5
Cc1ccc(S(=O)(=O)N2CCN(S(=O)(=O)c3ccc(C)cc3)C3OCCOC32)cc1 (stereo not given) | -4.2 | 13.6 | -3.1 | i | -0.4 | i | 0.0
OC(c1ccc(-c2ccccc2)cc1)c1ncc(-c2ccccc2F)[nH]1 (stereo not given) | 1.2 | 0.5 | -1.2 | i | 3.3 | . | .
O=C(CSc1nc2ccccc2c(=O)n1-c1ccc(F)cc1)Nc1ccc2c(c1)CCC2 | 6.6 | -4.9 | -0.9 | i | -3.0 | . | .
COc1ccc(N(CC(=O)Nc2cc(OC)ccc2OC)S(C)(=O)=O)cc1 | 13.7 | -4.6 | -1.4 | i | -0.5 | i | 0.2
Cc1nc2sc(C(c3ccc(Cl)cc3)N3CCN(CCO)CC3)c(O)n2n1 (stereo not given) | 23.3 | 4.6 | 2.0 | i | 0.4 | . | .
O=C(COC(=O)[C@H](Cc1ccccc1)NC(=O)c1cccs1)NC1CC1 | 20.9 | -2.3 | 9.4 | i | -0.6 | . | .
Cc1cccc(-n2c(Cc3ccccc3)nnc2SCC(=O)N2CCOCC2)c1 | 8.3 | -1.8 | 0.0 | i | 0.3 | i | 0.8
O=C(CSc1nc2ccc(F)cc2c(=O)n1-c1ccccc1)Nc1ccc2c(c1)CCC2 | 16.6 | -8.8 | 3.8 | + | -0.7 | i | 0.0
COc1ccccc1Cc1c(-c2ccc(F)cc2)nc2ccc(Cl)cn12 | . | 1.8 | 1.6 | i | . | . | .
O=C(Nc1ccc2nsnc2c1)N1CCCCC1 | -4.6 | -3.3 | -4.6 | i | -2.3 | . | .
CC(=O)Nc1ccc(NC(=O)C(C)OC(=O)C23CC4CC(CC(Cl)(C4)C2)C3)cc1 (stereo not given) | 13.9 | 2.3 | 0.3 | i | -2.0 | . | .
CCOC(=O)CNC(=O)N1C[C@H]2CON(C)[C@H]2C[C@H]1c1ccccc1Br | 8.4 | -4.2 | -4.5 | i | -0.5 | . | .
COC(=O)C1=C(C)N(Cc2ccccc2)C(=NCc2cc(OC)c(OC)c(OC)c2)N[C@H]1CCc1ccccc1 | 3.2 | 7.0 | 11.3 | + | -0.2 | i | 0.0
Cc1c(C(=O)NC2CCCc3ccccc32)oc2ccc(S(=O)(=O)N3CCCCC3)cc12 (stereo not given) | 16.9 | 19.4 | -3.8 | i | 0.3 | . | .
CCCC(=O)N1CCC1(C)C(=O)NS(=O)(=O)c1ccccc1 (stereo not given) | 6.1 | 0.5 | 8.3 | i | 1.7 | . | .
COc1cccc(NC(=S)Nc2cccc3ccccc23)c1 | -2.5 | 0.4 | -0.1 | i | -5.2 | i | 0.0
Cc1cccc(C)c1OCC(O)CNS(=O)(=O)c1ccccc1C(=O)N1CCOCC1 (stereo not given) | 5.8 | -6.0 | 1.3 | i | -0.8 | . | .
O=C(Cc1ccccc1)N/N=C/c1ccc(-c2ccc([N+](=O)[O-])cc2)o1 | 3.4 | 0.4 | 0.9 | + | -1.5 | i | 2.8
COC(=O)c1sc(-c2ccccc2)cc1NC(C)=O | 1.2 | 6.2 | -0.5 | i | -0.9 | . | .
Cc1ccccc1-c1csc(C(O)c2cccnc2)n1 (stereo not given) | -2.2 | 5.2 | -3.2 | i | -0.4 | . | .
O=C(/C=C/c1cccc(C(F)(F)F)c1)Nc1cccc(C(F)(F)F)c1 | 15.5 | 1.7 | 8.9 | i | 1.4 | i | 0.0
